TRPC4 inh = inhibitors of mouse TRPC4 channel, primary screen, Fluo4 calcium, HEK293 TRPC4beta/mu-opioid cells; Short transient receptor potential channel 4 (Mus musculus), Q9QUQ5; DAMGO-evoked Fluo4 calcium flux; active compounds read low; B-score at 10 µM; hit rate 0.39% among 300,000;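 active = B-score over 3 SD under the library average, no early fluorescence shift, positive overall ratio signal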
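Material: HEK293 cells with stable TRPC4beta plus mu-opioid receptor expression / Probe or stimulus: DAMGO in two steps, submaximal then maximal / Compound: single concentration per test compound / Technique: kinetic Fluo4 fluorescence imaging of calcium influx / Read-out: per-well B score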
TRPC6 act = mouse TRPC6 channel activators, primary screen, cell-based, HEK293, membrane potential dye; HEK293-TRPC6 membrane potential dye fluorescence; active compounds read high; B-score at 10 µM; hit rate 0.13% among 310,000; AID 2550, 2010;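 active = B-score of the integrated fluorescence ratio above library mean plus 3 SD, and starting fluorescence ratio within library mean plus 5 SD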;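 also: higher score means more depolarization so channel activation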
TRPC4 agonist = activators of mouse TRPC4 channel, primary screen, Fluo4 calcium, HEK293 TRPC4beta/mu-opioid cells; Short transient receptor potential channel 4 (Mus musculus), Q9QUQ5; Fluo4 calcium fluorescence; active compounds read high; B-score at 10 µM; hit rate 0.49% among 310,000; AID 2237, 2010;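 active = B-score above 5 SD of library B-scores, and initial fluorescence ratio not above library mean plus 5 SD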;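 also: positive B-score marks a calcium rise read as TRPC4 activation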
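System: HEK293 cells stably co-expressing mouse TRPC4beta and mu-opioid receptor; Schedule: Fluo4 dye loading 45 min at room temperature, 110 s recording; Detection: Fluo4 fluorescence, kinetic; Evaluation: B-scored integrated calcium fluorescence ratio; Controls: buffer (low) and maximal DAMGO (high).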
TRPC6 inh = mouse TRPC6 channel inhibitors, primary screen, cell-based, HEK293, membrane potential dye; B-score at 10 µM; hit rate 1.1% among 310,000; ACh-evoked depolarization; active compounds read low;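 active = B-score under library mean minus 3 SD, initial fluorescence not abnormally high, positive integrated signal ratio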;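 also: B-score derived from integrated fluorescence ratio over the kinetic read; more negative B-score means stronger inhibition of depolarization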
TRPC4 potent = positive allosteric modulators of TRPC4, primary screen, cell-based, mouse TRPC4beta, HEK293 mu-opioid, Fluo-4 calcium; AID 2227, 2009; DAMGO EC20, Fluo-4 Ca2+ flux; active compounds read high; hit rate 0.42% among 310,000; B-score at 10 µM;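 active = B-score of calcium response area above 5 SD of library B-scores, with initial fluorescence ratio within 5 SD of library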
TRPC4 spec 2 = second check of whether TRPC6 inhibitors also affect mouse TRPC4; AID 2776; inhibition, % at 10 µM; HEK293 TRPC4/MOR, membrane potential dye fluorescence; channel activated by saturating DAMGO dose; hit rate 42% among 920; shares compounds with TRPC6 inh;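 active = compounds whose fluorescence signal differed from control wells by over 3 SD, either direction, in both duplicate plates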
TRPC4 spec = mouse TRPC4 modulation by TRPC6 hits, confirmation, selectivity assay for TRPC6 inhibitor project, cell-based, HEK293 TRPC4/mu-opioid, membrane potential dye. activity change, negative = inhibition, % at 10 µM. shares compounds with TRPC6 inh. membrane potential fluorescence. hit rate 61% among 920. AID 2777, 2010;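 active = rise or fall in signal beyond 3 SD of buffer-only wells in both replicate plates, either sign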;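 also: integrated kinetic ratio of fluorescence range over baseline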
HEK293 MPD ctr 2-1 = nonspecific membrane potential effects, parental HEK293, confirmation, counter-screen for TRPC6 inhibitor project, cell-based, second counter screen | shares compounds with TRPC6 inh | parental HEK293 membrane potential dye fluorescence; maximal acetylcholine challenge after compound addition | signal change vs control, % at 10 µM | hit rate 31% among 920;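 active = membrane potential signal moving either way by over 3 SD of the maximum-effect control, in both duplicate plates, meaning non-specific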
HEK293 MPD ctr-1 = membrane potential modulation in parental HEK293, confirmation, counter-screen for TRPC6 inhibitor project, cell-based; shares compounds with TRPC6 inh; parental HEK293 membrane potential dye fluorescence; membrane potential signal change, % at 10 µM; hit rate 60% among 920; AID 2780, 2010;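 active = membrane potential signal shifting up or down by more than 3 SD of buffer-only wells, on both duplicate plates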
HEK293 MPD ctr-2 = parental HEK293 membrane potential modulation, confirmation, counter-screen for TRPC6 modulator project, cell-based. shares compounds with TRPC6 inh. hit rate 51% among 2,400. membrane potential dye fluorescence. AID 488924, 2010. membrane potential signal change, % at 10 µM;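 active = membrane potential signal moves up or down beyond 5 SD from buffer-only wells, on both duplicate plates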
HEK293 MPD ctr 2-2 = parental HEK293 nonspecific activity of TRPC6 modulators, second screen; hit rate 14% among 2,400; membrane potential dye fluorescence; after compound, maximal acetylcholine stimulation; shares compounds with TRPC6 inh; inhibition, % at 10 µM; AID 488926;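 active = membrane potential signal drops by more than 5 SD from the mean control signal, in both duplicate plates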
TRPC4 ctr mod = TRPC4 modulation by TRPC6 hit compounds, confirmation, selectivity assay for TRPC6 modulator project, cell-based, HEK293 TRPC4/mu-opioid, membrane potential dye, mouse | shares compounds with TRPC6 inh | membrane potential fluorescence | percent change from control (negative = decrease, positive = increase), % at 10 µM | hit rate 69% among 2,400 | AID 488927, 2010;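 active = membrane potential signal moved up or down beyond 5 SD of buffer control wells, in both duplicate plates, actives on both sides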
TRPC4 ctr inh 2 = second check of whether TRPC6 modulators also affect mouse TRPC4 | shares compounds with TRPC6 inh | HEK293 TRPC4/mu-opioid, membrane potential dye fluorescence; stimulated with maximal-effect DAMGO | inhibition, % at 10 µM | hit rate 55% among 2,400;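 active = drop in membrane potential signal beyond 5 SD of the control wells in both duplicate plates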;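 also: TRPC4 counter screen for TRPC6 hits run under conditions tuned for TRPC6 not TRPC4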
TRPC6 block conf = mouse TRPC6 channel inhibitors, confirmation, HEK293 cells, membrane potential dye, duplicate | inhibition, % at 10 µM | shares compounds with TRPC6 inh | ACh-evoked depolarization | hit rate 43% among 3,300;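 active = fluorescence ratio falls more than 5 SD below the full-stimulation control mean, in both duplicate runs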;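 also: integrated fluorescence ratio of peak minus minimum over baseline after agonist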
TRPC6 act confirm = mouse TRPC6 channel activators, confirmation, HEK293 cells, membrane potential dye, duplicate; AID 488961, 2010; activation, % at 10 µM; shares compounds with TRPC6 inh; hit rate 11% among 2,800; HEK293-TRPC6 membrane potential dye fluorescence, FDSS;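 active = ratio signal rise beyond 5 SD above unstimulated control wells' mean, seen in both duplicate runs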
Numbers stand for hits; - = inactive; . = no result given. In the library only some 2.3% were active in any assay of this set; here they are far more common.

SMILES	TRPC4 inh	TRPC6 act	TRPC4 agonist	TRPC6 inh	TRPC4 potent	HEK293 MPD ctr-2	HEK293 MPD ctr 2-2	TRPC4 ctr mod	TRPC4 ctr inh 2	TRPC6 block conf	others
COc1ccc(CCn2c(=N)c(C(=O)NCCN3CCOCC3)cc3c(=O)n4cccc(C)c4nc32)cc1OC	-	-	-	-	-	.	.	.	.	.
COc1ccc(OCc2nnc(SCC(=O)c3c(N)n(C)c(=O)n(C)c3=O)n2-c2ccccc2F)cc1	-	-	-	-	-	.	.	.	.	.
Cc1cccc(/C=N/NC(=O)NC2CCCCC2)c1	-	-	-	-	-	.	.	.	.	.
Cc1ccc2nc(CSc3nnc(-c4ccco4)o3)cc(=O)n2c1	-	-	-	-5.3	-	-	-	-	-	-
Oc1ccc(Nc2nc(N3CCCC3)c3ccccc3n2)cc1	-6	-	-	-11.2	-	.	.	.	.	70.9%	TRPC4 spec 2=55.5%;TRPC4 spec=-19.2%;HEK293 MPD ctr 2-1=32.0%;HEK293 MPD ctr-1=-262.5%;TRPC6 act confirm=-
CCNc1nc(SCC(N)=O)nc2sc3c(c12)CCN(C)C3	-	-	-	-6.6	-	-196%	-	-38%	43%	52%	TRPC6 act confirm=-
Cc1cc(Nc2cccc([N+](=O)[O-])c2)c2ccccc2n1	-	-	-	-8.1	-	-164%	-	-34%	52%	46%	TRPC6 act confirm=-
Cc1cccc(NC(=O)c2cc3c(=O)n4ccccc4nc3s2)c1	-	-	-	-	-	.	.	.	.	.
O=C(NCC1CCN(c2ccc(S(=O)(=O)N3CCOCC3)cc2)CC1)c1ccc(Cl)cc1	-	-	-	-5.5	-	-	-	-	-	52%	TRPC6 act confirm=-
CC(C)N(CC#CC(O)(c1ccccc1)c1ccccc1)C(C)C	-	-	-	-6.4	-	115%	96%	22%	-	73%

Screening results deposited in PubChem by Johns Hopkins Ion Channel Center.
